# Measurements taken from ChEMBL document CHEMBL1151806, “Indolizidine, antiinfective and antiparasitic compounds from Prosopis glandulosa var. glandulosa” (J Nat Prod, 2009).
# Calls of active or inactive are those of the source. The rule behind the calls is not given here.
# What was measured:
# [1] = system: Plasmodium berghei; test: Antimalarial activity as elimination of parasitaemia at day 28 against Plasmodium berghei NK65 infected Swiss Webster mice (Mus musculus) at 10 mg/kg/day intraperitoneal dose for 3 days; type: functional, organism-based
# Procedure, shortened: (§1)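 Peters 4-day suppressive test: male Swiss Webster mice (18–20 g) inoculated ip with 2·10^7 P. berghei NK-65 parasitized red cells. Compound in DMSO:PEG:water (1:3:6) given ip ~2 h post-infection, then once daily for 3 days (days 0–2). 5 mice/group; vehicle-treated control. Giemsa-stained tail blood smears read to day 28. % suppression = 100 − (treated/untreated parasitemia × 100). Cure = no parasitemia until day 28. Mice observed after each dose for signs of toxicity.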
# [2] = system: Plasmodium berghei; test: Antimalarial activity as reduced parasitaemia at day 10 against Plasmodium berghei NK65 infected Swiss Webster mice (Mus musculus) at 10 mg/kg/day intraperitoneal dose for 3 days; type: functional; design: scale not given: the % may be the effect or the level left; procedure, shortened: as §1
# [3] = system: Plasmodium berghei; test: Antimalarial activity as reduced parasitaemia at day 17 against Plasmodium berghei NK65 infected Swiss Webster mice (Mus musculus) at 10 mg/kg/day intraperitoneal dose for 3 days; type: functional; design: scale not given: the % may be the effect or the level left; procedure, shortened: as §1
# [4] = system: Cryptococcus neoformans; test: Antimicrobial activity against Cryptococcus neoformans ATCC 90113 by NCCLS method in presence of 5% human serum; type: functional, organism-based
# [5] = system: Cryptococcus neoformans; test: Antimicrobial activity against Cryptococcus neoformans ATCC 90113 by NCCLS method; type: functional, organism-based
# Procedure, shortened: (§2)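 Samples serially diluted in 20% DMSO/saline, tested in duplicate. Inocula set by OD630: C. albicans RPMI pH 4.5, 1·10^4 CFU/mL; C. neoformans Sabouraud dextrose, 1·10^5; MRSA cation-adjusted Mueller-Hinton pH 7.3, 5·10^5; M. intracellulare 7H9/OADC + 5% Alamar Blue pH 7.3, 2·10^6; A. fumigatus RPMI pH 7.3 + 5% Alamar Blue, 3·10^4.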
# [6] = system: Plasmodium berghei; test: Antimalarial activity as reduced parasitaemia at day 3 against Plasmodium berghei NK65 infected Swiss Webster mice (Mus musculus) at 2 mg/kg/day intraperitoneal dose for 3 days; type: functional; design: scale not given: the % may be the effect or the level left; procedure, shortened: as §1
# [7] = system: Aspergillus fumigatus; test: Antimicrobial activity against Aspergillus fumigatus ATCC 90906 by alamar blue assay; type: functional, organism-based; procedure, shortened: as §2
# [8] = system: Staphylococcus aureus; test: Antimicrobial activity against methicillin-resistant Staphylococcus aureus ATCC 43300 by NCCLS method in presence of 5% human serum; type: functional, organism-based
# [9] = system: Plasmodium berghei; test: Antimalarial activity as elimination of parasitaemia at day 28 against Plasmodium berghei NK65 infected Swiss Webster mice (Mus musculus) at 2 mg/kg/day intraperitoneal dose for 3 days; type: functional, organism-based; procedure, shortened: as §1
# [10] = system: SK-MEL; test: Cytotoxicity against human SK-MEL cells after 48 hrs by neutral red assay; type: functional, cell-based
# Procedure, shortened: (§3)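 Cells seeded at 25,000/well, incubated 24 h, then exposed to samples for 48 h. Viable cells measured by Neutral Red uptake. IC50 from logarithmic plots of growth inhibition vs concentration. Doxorubicin positive control, DMSO vehicle control.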
# [11] = system: Plasmodium berghei; test: Antimalarial activity as reduced parasitaemia against Plasmodium berghei NK65 infected Swiss Webster mice (Mus musculus); type: functional
# [12] = system: Plasmodium falciparum; test: Antimalarial activity after 72 hrs against chloroquine-resistant Plasmodium falciparum W2 by pLDH activity; type: functional, organism-based; conditions: W2, 72 h
# Procedure, shortened: (§4)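 P. falciparum-infected red cells (2% parasitemia, 2% hematocrit) in RPMI-1640 with 10% human serum and 60 μg/mL amikacin, exposed to serial sample concentrations. Gassed with 90% N2/5% O2/5% CO2, incubated 37 °C for 72 h. Parasite LDH activity read colorimetrically with Malstat reagent.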
# [13] = system: Candida albicans; test: Antimicrobial activity against Candida albicans ATCC 90028 by NCCLS method; type: functional, organism-based; procedure, shortened: as §2
# [14] = system: LLC-PK1; test: Cytotoxicity against pig LLC-PK1 cells after 48 hrs by neutral red assay; type: cell-based, Sus scrofa; conditions: llc-pk1; procedure, shortened: as §3
# [15] = Toxicity in RBC assessed as hemolysis; type: cell-based; conditions: Erythrocyte
# [16] = system: Plasmodium berghei; test: Antimalarial activity as reduced parasitaemia at day 17 against Plasmodium berghei NK65 infected Swiss Webster mice (Mus musculus) at 1 mg/kg/day intraperitoneal dose for 3 days; type: functional, organism-based; procedure, shortened: as §1
# [17] = system: Cryptococcus neoformans; test: Antimicrobial activity against Cryptococcus neoformans ATCC 90113 infected in mouse assessed as […] elimination from brain tissue at 0.0625 mg/kg/day, ip for 5 days; type: functional; conditions: route intraperitoneal
# [18] = system: Mus musculus; test: Toxicity in Swiss Webster mouse at 1 mg/kg, ip administered once daily for 3 days; type: organism-based; design: dose 1 mg/kg, route intraperitoneal; conditions: in vivo, 72 h; procedure, shortened: as §1
# [19] = system: Plasmodium berghei; test: Antimalarial activity as reduced parasitaemia at day 10 against Plasmodium berghei NK65 infected Swiss Webster mice (Mus musculus) at 1 mg/kg/day intraperitoneal dose for 3 days; type: functional; design: scale not given: the % may be the effect or the level left; procedure, shortened: as §1
# [20] = system: Plasmodium falciparum; test: Antimalarial activity after 72 hrs against […] Plasmodium falciparum D6 by pLDH activity; type: functional, organism-based; conditions: D6, 72 h; procedure, shortened: as §4
# [21] = system: Mycobacterium intracellulare; test: Antimicrobial activity against Mycobacterium intracellular ATCC 23068 by alamar blue assay; type: functional, organism-based
# Procedure, shortened: as §2, with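 “3·10^4. Read at 630 nm or 544ex/590em before and after incubation.” for “3·10^4.”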
# [22] = system: Staphylococcus aureus; test: Antimicrobial activity against methicillin-resistant Staphylococcus aureus ATCC 43300 by NCCLS method; type: functional, organism-based; procedure, shortened: as §2
# [23] = system: Plasmodium berghei; test: Antimalarial activity as reduced parasitaemia at day 3 against Plasmodium berghei NK65 infected Swiss Webster mice (Mus musculus) at 1 mg/kg/day intraperitoneal dose for 3 days; type: functional; design: scale not given: the % may be the effect or the level left; procedure, shortened: as §1
# [24] = system: Aspergillus fumigatus; test: Antimicrobial activity against Aspergillus fumigatus ATCC 90906 by alamar blue assay in presence of 5% human serum; type: functional, organism-based
# [25] = system: KB; test: Cytotoxicity against human KB cells after 48 hrs by neutral red assay; type: functional, cell-based; procedure, shortened: as §3
# [26] = system: Plasmodium berghei; test: Antimalarial activity as reduced parasitaemia at day 17 against Plasmodium berghei NK65 infected Swiss Webster mice (Mus musculus) at 2 mg/kg/day intraperitoneal dose for 3 days; type: functional, organism-based; procedure, shortened: as §1
# [27] = system: Plasmodium berghei; test: Antimalarial activity as elimination of parasitaemia at day 28 against Plasmodium berghei NK65 infected Swiss Webster mice (Mus musculus) at 1 mg/kg/day intraperitoneal dose for 3 days; type: functional, organism-based; procedure, shortened: as §1
# [28] = system: Vero; test: Cytotoxicity against african green monkey Vero cells; type: cell-based; conditions: Chlorocebus sabaeus; procedure, shortened: as §3
# [29] = system: Mycobacterium intracellulare; test: Antimicrobial activity against Mycobacterium intracellular ATCC 23068 by alamar blue assay in presence of 5% human serum; type: functional, organism-based
# [30] = system: Leishmania donovani; test: Antileishmanial activity against Leishmania donovani promastigotes after 48 hrs by alamar blue assay; type: functional, organism-based
# [31] = system: BT-549; test: Cytotoxicity against human BT549 cells after 48 hrs by neutral red assay; type: functional, cell-based; conditions: BT-549, 48 h; procedure, shortened: as §3
# [32] = system: Candida albicans; test: Antimicrobial activity against Candida albicans ATCC 90028 by NCCLS method in presence of 5% human serum; type: functional, organism-based
# [33] = system: Vero; test: Cytotoxicity against african green monkey Vero cells after 48 hrs by neutral red assay; type: cell-based, Chlorocebus sabaeus; conditions: vero; procedure, shortened: as §3
smiles,measurement,setting,value
CCO[C@H]1O[C@@H]2O[C@@]3(C)CC[C@H]4[C@H](C)CC[C@@H]([C@H]1C)[C@@]24OO3 [ARTEMOTIL],Activity,[1],Active
same,Activity,[2],100%
same,Activity,[3],100%
C[C@@H]1N[C@H](CCCCCCCCCCc2cc(CCCCCCCCCC[C@@H]3CC[C@H](O)[C@@H](C)N3)c3[n+](c2)CCC3)CC[C@H]1O.[Cl-] [PROSOPILOSIDINE],Activity,[4],Active
same,IC50,[5],0.4 µg/mL
same,MIC,[5],0.63 µg/mL
same,Activity,[6],48%
same,MFC,[7],inactive
same,MIC,"[7]; Aspergillus fumigatus, ATCC 90906",5 µg/mL
same,IC50,"[7]; Aspergillus fumigatus, ATCC 90906, read-out: IC50",3 µg/mL
same,Activity,[8],Active
same,Activity,[9],inactive
same,IC50,[10],4.5 µg/mL
same,ED50,[11],2 mg/kg
same,IC50,[12],0.095 µg/mL
same,MFC,[13],inactive
same,MIC,[13],inactive
same,IC50,"[13]; Candida albicans, ATCC 90028, read-out: IC50",15 µg/mL
same,IC50,[14],Not Active
same,IC50,[15],16 µg/mL
same,Activity,[16],inactive
same,Activity,[17],76%
same,Activity,[18],Non-toxic
same,Activity,[19],40.5%
same,IC50,[20],0.039 µg/mL
same,IC50,[21],0.9 µg/mL
same,MBC,[21],20 µg/mL
same,IC50,[22],0.35 µg/mL
same,MBC,[22],5 µg/mL
same,MIC,[22],1.25 µg/mL
same,Activity,[23],48%
same,Activity,[24],Active
same,IC50,[25],7.5 µg/mL
same,Activity,[26],inactive
same,Activity,[27],inactive
same,IC50,[28],> 23.8 µg/mL
same,Activity,[29],Active
same,IC50,[30],0.7 µg/mL
same,IC90,[30],1.9 µg/mL
same,IC50,[31],8.75 µg/mL
same,Activity,[32],Active
same,IC50,[33],Not Active
